V-ATPase pHluor = yeast V-ATPase proton transport regulation by pHLuorin | response, % at 10 µM | hit rate 0.37% among 350,000 | S. cerevisiae, pHLuorin cytosolic pH fluorescence; in the data active = response mostly above about 7.3%, no sharp cut-off; inactive = mostly below about 5.4%; note: actives read high
NTR1 agonist = agonists of human neurotensin receptor NTR1 | AID 493036 | activation, % at 20 µM | P30989 | NTR1-U2OS beta-arrestin-GFP spot imaging, agonist mode | hit rate 0.17% among 330,000;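 active = activation at or above 40% of the spot to cytoplasm intensity ratio, with at least 20 cells analyzed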;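 note: 0% = DMSO without peptide and 100% = 100 nM NTR1 peptide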
Target sequence (P30989 whole entry, looked up): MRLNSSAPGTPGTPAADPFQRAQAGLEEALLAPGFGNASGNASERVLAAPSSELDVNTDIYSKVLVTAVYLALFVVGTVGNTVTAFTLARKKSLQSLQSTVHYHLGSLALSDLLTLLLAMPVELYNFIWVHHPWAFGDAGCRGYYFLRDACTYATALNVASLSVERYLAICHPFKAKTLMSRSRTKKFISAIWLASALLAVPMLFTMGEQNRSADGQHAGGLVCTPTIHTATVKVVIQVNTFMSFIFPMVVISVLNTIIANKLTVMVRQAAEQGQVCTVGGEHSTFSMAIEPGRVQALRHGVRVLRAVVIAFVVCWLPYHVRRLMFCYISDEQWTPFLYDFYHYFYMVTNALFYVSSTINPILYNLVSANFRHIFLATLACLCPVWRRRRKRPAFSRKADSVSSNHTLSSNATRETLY
Arr AP2 block = blocks beta-arrestin peptide binding to AP2 adaptin | FITC-arrestin peptide / GST-AP2 beads, flow cytometry; AP2 beta2 appendage carries R879A mutation | inhibition, % at 10 µM | hit rate 0.31% among 340,000 | AID 504490;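 active = inhibition above a set limit, near 3 SD of compounds lacking own fluorescence, cut at about 54% in these data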;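 note: plate controls were DMSO wells for no effect and 5 µM unlabelled arrestin peptide for full effect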
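Test system: GST-tagged AP2 beta2-adaptin appendage (R879A) on 4 µm glutathione beads; also added: fluorescein-tagged arrestin peptide at 50 nM final; timing: 12 min plus 1 h, RT; signal: flow cytometry, FL1 (488/535 nm); read-out: percent drop in bead-associated FITC signal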
MIN6 prolif = MIN6 beta-cell proliferation induction; MIN6 cells proliferation, ATPlite luminescence, 48 h; cells starved in 0.2% serum; 100% = growth in 10% serum; proliferation, % at 10 µM; hit rate 0.29% among 330,000;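 active = compounds whose signal lies at least 3.5 SD above the mean of all wells on their plate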;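 note: 0% = DMSO-treated cells in low-serum medium and 100% = 10% serum control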
XiGFP reactiv = X-chromosome reactivation activator | XiGFP mouse fibroblasts, % GFP-positive cells imaging, 3 d; cells co-treated with 5-aza-dC sensitizer; scaled so ellipticine positive control = 100% | activation, % at 7.58 µM | hit rate 0.055% among 360,000 | AID 743238;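 active = mean normalized replicate activation at least 10% and every replicate at or above 10%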;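 note: 0% = median of on-plate neutral control wells and 100% = ellipticine 6 µM median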
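Material: XiGFP fibroblasts, SV40-immortalized. Buffer or medium: DMEM plus 5-aza-dC sensitizer. Compound: single concentration per compound, delivered by pin transfer. Times: 3 days compound exposure. Controls: ellipticine 6 µM.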
T cell HTS = T cell immune modulation candidate; 2C CD8+ T cell-vesicle binding, flow cytometry; active compounds read low; response (vesicle binding), % at 7 µM; hit rate 0.068% among 330,000;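 active = response, share of CD8 T cells binding vesicles, and their 90th percentile fluorescence all below set limits, cut at about 80% in these data, passing the limit was not always enough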;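 note: values below 100% mean blocked vesicle binding to the CD8+ T cells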
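Incubation: binding step 1.5 h, 37 °C, antibody labelling 20 min, ice; system: murine 2C transgenic CD8+ T lymphocytes; technique: cytometric PE anti-B7-1 and Alexa647 anti-CD8 signals after 1% paraformaldehyde fixation; also added: QL9-charged Drosophila Ld/ICAM-1/B7-1 vesicles; control set: naked versus QL9-loaded vesicles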
Arr-AP2 CP1 = human beta-arrestin and AP2 interaction inhibition, cherry pick; hit rate 2% among 1,300; GST-AP2 beads, FITC arrestin peptide binding, flow cytometry; GST-fused beta2-adaptin appendage, R879A mutant; inhibition, % at 10 µM; AID 504908; shares compounds with Arr AP2 block;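 active = inhibition above a set limit, roughly 3 SD of non-fluorescent compound noise, cut at about 38% in these data; inactive = inhibition at or below that limit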;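 note: loss of bead fluorescence from 50 nM FITC arrestin peptide bound to appendage; 0% = negative control wells and 100% = excess unlabelled arrestin peptide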
GST GSH counter = counter-screen for beta-arrestin AP2 inhibitors: GST-GSH bead binding; shares compounds with Arr AP2 block; GST-fluorescein binding to GSH beads, fluorescence; inhibition, % at 10 µM; hit rate 2% among 1,300; AID 588338;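 active = inhibition above 50%, about 3 SD of the inhibition seen with non-fluorescent compounds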;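 note: fluorescein maleimide labelled GST captured on 4 micron glutathione beads; higher means more loss of bead fluorescence from quenching or blocked binding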
An asterisk follows results filed as active; i = inactive; nt = no result shown. Most compounds without a hit are left out; they make up all but 0.89% or so of the library.

SMILES	V-ATPase pHluor	NTR1 agonist	Arr AP2 block	MIN6 prolif	XiGFP reactiv	T cell HTS	Arr-AP2 CP1	GST GSH counter
COc1ccc(-c2ccc([C@H]3[C@@H](CO)N4CCCCN(C(=O)c5ccc6c(c5)OCO6)C[C@H]34)cc2)cc1	nt	nt	nt	nt	0	nt	nt	nt
CCc1ccccc1N(C(=O)c1snc(C(N)=O)c1N)C(C(=O)NCC1CCCO1)c1ccc(C)o1 (centres undefined)	-1	-4	10	-1	0	472	nt	nt
CCn1nc(NS(=O)(=O)c2ccccc2)c2cc3ccc(C)cc3nc21	-6	0	4	5	0	461	nt	nt
Cc1ccc(CNC(=O)COC(=O)c2ccc(S(=O)(=O)N3CCCCCC3)cc2)cc1	-7	3	5	-1	0	nt	nt	nt
CCCOc1ccc(C2C(C(=O)c3ccc(C)o3)=C(O)C(=O)N2Cc2ccco2)cc1OCC (centres undefined)	-2	3	64*	-1	0	394	7	2
C[C@@H]1CN([C@H](C)CO)S(=O)(=O)c2ccc(-c3ccc(F)cc3)cc2O[C@H]1CN(C)C(=O)Nc1ccc(F)cc1	nt	nt	nt	nt	0	nt	nt	nt
Cc1cc(C)n2nc(N)c(N=Nc3cccc(Cl)c3)c2n1	6	2	99*	-1	0	329	10	62*
COc1cc2c(cc1NC(=O)C(C)Sc1ccc(C)cc1)oc1ccccc12 (centres undefined)	2	0	21	-4	nt	452	-3	nt
CSCCC(NC(=O)C12CC3CC(CC(C3)C1)C2)C(=O)OCC(=O)c1ccc(Cl)cc1 (centres undefined)	2	-1	3	1	nt	257	nt	nt
O=C(Oc1ccccc1F)c1ccc2c(=O)n3c(nc2c1)CCC3	-1	-1	57*	-3	0	215	5	-1
COc1ccc(NC(=O)CN(C)C(=O)C(NC(=O)c2ccco2)C(C)C)cc1 (centres undefined)	5	-1	61*	0	0	nt	0	-2
Cc1ccccc1NCC(=O)Nc1cc(S(=O)(=O)N2CCCCC2)ccc1C	-3	1	2	-3	0	135	nt	nt
CCN(CC)S(=O)(=O)c1cccc(-c2nnc(SCCOc3ccccc3)o2)c1	1	24	-7	-3	nt	726	nt	nt
CCn1c(=O)n(CC)c2cc(N3CCCC3)c(NC(=O)c3ccc(C)cc3)cc21	-1	5	11	6	0	319	25	nt
CCc1nnc(NC(=O)CCC(=O)N2CCN(Cc3cc(F)ccc3OC)CC2)s1	3	-1	-56	-4	nt	242	nt	nt
COc1cccc(-c2ccc3n(c2=O)C[C@@H]2[C@@H](CO)[C@H](C(=O)N(C)C)N(CC4CC4)[C@H]32)c1	nt	nt	nt	nt	0	nt	nt	nt
Cc1cccc2cc(CN(CCN3CCOCC3)C(=O)Nc3ccccc3F)c(=O)[nH]c12	1	3	-8	1	0	225	nt	nt
CCOC(=O)c1c(C(=O)OCC)c(C)n(N2C(=O)CSC2=S)c1C	-2	2	60*	-3	nt	195	-12	-1
CCOC(=O)C1=C(COC(=O)CCOc2ccc(OCC)cc2)NC(=O)NC1C (centres undefined)	3	0	-6	-2	0	585	0	1
C[C@H](CO)N1C[C@H](C)[C@H](CN(C)C(=O)NC2CCCCC2)OCCCC[C@H](C)Oc2ccc(NS(=O)(=O)c3ccccc3)cc2C1=O	nt	nt	nt	nt	0	nt	nt	nt
CCOC(=O)C1=C(COC(=O)CCCOc2ccccc2)NC(=O)NC1C (centres undefined)	-2	0	0	2	0	nt	-9	-4
CC(C)NC(=O)N(C)C[C@@H]1Oc2ncc(C#CC3CCCCC3)cc2C(=O)N([C@H](C)CO)C[C@H]1C	nt	nt	nt	nt	1	nt	nt	nt
Cc1ccc(CN2C(=O)CCC2C(=O)NCCCN2CCC(C)CC2)cc1 (centres undefined)	3	nt	-3	nt	nt	nt	-2	10
O=C(COC(=O)C1(c2ccccc2F)CCCC1)NCc1cccs1	-3	0	58*	-3	0	136	-3	-5
COc1ccc(-c2nn(-c3ccccc3)cc2/C=N/NC(N)=S)cc1OC	3	nt	-11	nt	0	503	nt	nt
SMILES	V-ATPase pHluor	NTR1 agonist	Arr AP2 block	MIN6 prolif	XiGFP reactiv	T cell HTS	Arr-AP2 CP1	GST GSH counter
CCOc1ccc(NC(=O)CN2C(=O)C(C)SC(C)C2=O)cc1 (centres undefined)	-2	-1	55*	0	0	321	-8	-15
COc1ccc(NC(=O)CN(C)S(=O)(=O)c2ccc3c(c2)CCC(=O)N3)c(OC)c1	0	-2	6	-4	1	344	nt	nt
C[C@@H]1CCCCO[C@H](CN(C)C(=O)CCC(F)(F)F)[C@H](C)CN([C@@H](C)CO)C(=O)c2cc(NC(=O)CCCN(C)C)ccc2O1	nt	nt	nt	nt	0	nt	nt	nt
CCCOc1ccc(/C=C/C(=O)NC2CCCCC2)cc1OC	-5	0	2	2	0	196	nt	nt
Cc1cccc(C(=O)Nc2c3c(nn2C(C)(C)C)CS(=O)(=O)C3)c1	-6	0	61*	-1	1	368	-3	-3
C#Cc1cccc(C(=O)N2CCCC(Nc3cccc(F)c3)C2)c1 (centres undefined)	-3	2	-7	-2	0	452	nt	nt
O=C(CCC1CCCN(C(=O)c2ccc3cc[nH]c3c2)C1)NCc1ccc(F)c(F)c1 (centres undefined)	1	0	58*	1	-1	177	9	-7
CCn1c(CC(=O)Nc2ccc(OC)cc2)nnc1SCC(=O)N1CCOCC1	-2	0	66*	3	0	465	6	-8
CCN1CCN(c2ncnc3c2cnn3-c2ccccc2)CC1	0	-3	21	-2	0	640	nt	nt
CCOC(=O)Nc1nnc(CCc2ccccc2)s1	-2	0	0	2	nt	159	nt	nt
COCC(=O)N1[C@H](CO)[C@@H](c2ccccc2)[C@@H]1CN(C)C(=O)c1ccccc1	nt	nt	nt	nt	0	nt	nt	nt

Assay outcomes deposited in PubChem by several laboratories.
